In brackets after ≈: the same amount, converted by molar mass.
How the values were obtained:
Format in all cases: functional
Candida albicans [1] = test: In vitro concentration causing 50% inhibition of Candida albicans with percentage of resistant strains %R = 50 (MIC > 64 ug/mL) at a range of 2-4 ug/mL
Candida albicans [2] = test: Ratio of the in vitro minimal inhibitory to that of bifonazole against Candida albicans (MIC(compound)/MIC(bifonazole))
In short: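 Broth microdilution per NCCLS M27-A2 against 12 Candida albicans strains (AIDS oropharyngeal, HIV vulvovaginitis isolates, ATCC 24433 and 20891, lab strains 3153 and CA2). Inoculum ~10^4 cells/mL in RPMI 1640, pH 7.0; DMSO stocks 6.4 mg/mL, twofold dilutions 0.016–64 μg/mL; read at 24 h, 28 °C, no visible growth. Mean MIC over strains converted to μmol/mL, divided by bifonazole MIC.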

Candida albicans [3] = test: In vitro minimal inhibitory concentration against Candida albicans with percentage of resistant strains %R = 50 (MIC > 64 ug/mL) at a range of 2-4 ug/mL
Candida albicans [4] = test: In vitro concentration causing 90% inhibition of Candida albicans with percentage of resistant strains %R = 50 (MIC > 64 ug/mL) at a range of 2-4 ug/mL
Candida albicans [5] = test: In vitro minimal inhibitory concentration against Candida albicans with percentage of resistant strains %R = 41.66 (MIC > 64 ug/mL) at a range of 0.5-2 ug/mL
Candida albicans [6] = test: In vitro concentration causing 90% inhibition of Candida albicans with percentage of resistant strains %R = 41.66 (MIC > 64 ug/mL) at a range of 0.5-2 ug/mL
Candida albicans [7] = test: In vitro concentration causing 50% inhibition of Candida albicans with percentage of resistant strains %R = 41.66 (MIC > 64 ug/mL) at a range of 0.5-2 ug/mL
Candida albicans [8] = test: In vitro concentration causing 90% inhibition of Candida albicans with percentage of resistant strains %R = 100 (MIC > 64 ug/mL) at a range > 64
Candida albicans [9] = test: In vitro minimal inhibitory concentration against Candida albicans with percentage of resistant strains %R = 100 (MIC > 64 ug/mL) at a range > 64
Candida albicans [10] = test: In vitro concentration causing 50% inhibition of Candida albicans with percentage of resistant strains %R = 100 (MIC > 64 ug/mL) at a range > 64
Candida albicans [11] = test: In vitro concentration causing 50% inhibition of Candida albicans with percentage of resistant strains %R = 33.33 (MIC > 64 ug/mL) at a range of 0.25-2 ug/mL
Candida albicans [12] = test: In vitro minimal inhibitory concentration against Candida albicans with percentage of resistant strains %R = 33.33 (MIC > 64 ug/mL) at a range of 0.25-2 ug/mL
Candida albicans [13] = test: In vitro concentration causing 90% inhibition of Candida albicans with percentage of resistant strains %R = 33.33 (MIC > 64 ug/mL) at a range of 0.25-2 ug/mL
Candida albicans [14] = test: In vitro minimal inhibitory concentration against Candida albicans with percentage of resistant strains %R = 50 (MIC > 64 ug/mL) at a range of 0.5-16 ug/mL
Candida albicans [15] = test: In vitro concentration causing 90% inhibition of Candida albicans with percentage of resistant strains %R = 50 (MIC > 64 ug/mL) at a range of 0.5-16 ug/mL
Candida albicans [16] = test: In vitro concentration causing 50% inhibition of Candida albicans with percentage of resistant strains %R = 50 (MIC > 64 ug/mL) at a range of 0.5-16 ug/mL
Candida albicans [17] = test: In vitro concentration causing 90% inhibition of Candida albicans with percentage of resistant strains %R = 66 (MIC > 64 ug/mL) at a range of 2-8 ug/mL
Candida albicans [18] = test: In vitro concentration causing 50% inhibition of Candida albicans with percentage of resistant strains %R = 66 (MIC > 64 ug/mL) at a range of 2-8 ug/mL
Candida albicans [19] = test: In vitro minimal inhibitory concentration against Candida albicans with percentage of resistant strains %R = 66 (MIC > 64 ug/mL) at a range of 2-8 ug/mL
Candida albicans [20] = test: In vitro concentration causing 50% inhibition of Candida albicans with percentage of resistant strains %R = 66 (MIC > 64 ug/mL) at a range of 0.25-2 ug/mL
Candida albicans [21] = test: In vitro concentration causing 90% inhibition of Candida albicans with percentage of resistant strains %R = 66 (MIC > 64 ug/mL) at a range of 0.25-2 ug/mL
Candida albicans [22] = test: In vitro minimal inhibitory concentration against Candida albicans with percentage of resistant strains %R = 66 (MIC > 64 ug/mL) at a range of 0.25-2 ug/mL
Candida albicans [23] = test: In vitro concentration causing 50% inhibition of Candida albicans with percentage of resistant strains %R = 25 (MIC > 64 ug/mL) at a range of 0.5-2 ug/mL
Candida albicans [24] = test: In vitro concentration causing 90% inhibition of Candida albicans with percentage of resistant strains %R = 25 (MIC > 64 ug/mL) at a range of 0.5-2 ug/mL
Candida albicans [25] = test: In vitro minimal inhibitory concentration against Candida albicans with percentage of resistant strains %R = 25 (MIC > 64 ug/mL) at a range of 0.5-2 ug/mL
Candida albicans [26] = test: In vitro concentration causing 90% inhibition of Candida albicans with percentage of resistant strains %R = 50 (MIC > 64 ug/mL) at a range of 0.125-2 ug/mL
Candida albicans [27] = test: In vitro minimal inhibitory concentration against Candida albicans with percentage of resistant strains %R = 50 (MIC > 64 ug/mL) at a range of 0.125-2 ug/mL
Candida albicans [28] = test: In vitro concentration causing 50% inhibition of Candida albicans with percentage of resistant strains %R = 50 (MIC > 64 ug/mL) at a range of 0.125-2 ug/mL

`COC(Cn1cc(-c2ccc(Cl)cc2)c(C(c2ccc(Cl)cc2Cl)n2ccnc2)c1)OC` (stereo not given) gave an MIC50 (Candida albicans [1]) of 2 µg/mL (≈ 4.07 µM), a Ratio (Candida albicans [2]) of 0.48 and an MIC (Candida albicans [3]) of 2.66 µg/mL (≈ 5.42 µM). The MIC90 (Candida albicans [4]) was 4 µg/mL (≈ 8.15 µM).
`CCn1cc(-c2ccc(Cl)cc2Cl)c(C(c2ccc(Cl)cc2Cl)n2ccnc2)c1` (stereo not given) was tested, and the Ratio (Candida albicans [2]) was 0.23, the MIC (Candida albicans [5]) was 1.21 µg/mL (≈ 2.6 µM) and the MIC90 (Candida albicans [6]) was 2 µg/mL (≈ 4.3 µM). The MIC50 (Candida albicans [7]) was 1 µg/mL (≈ 2.15 µM).
In the case of `CCCn1cc(-c2ccc(Cl)cc2Cl)c(C(c2ccc(Cl)cc2Cl)n2ccnc2)c1` (stereo not given), the MIC90 (Candida albicans [8]) is reported as over 64 µg/mL, the MIC (Candida albicans [9]) is reported as over 64 µg/mL and the MIC50 (Candida albicans [10]) is reported as over 64 µg/mL.
In the case of `Cc1ccc(C(c2cn(C)cc2-c2ccc(Cl)c(Cl)c2)n2ccnc2)cc1` (stereo not given), the Ratio (Candida albicans [2]) is reported as 0.19, the MIC50 (Candida albicans [11]) is reported as 0.5 µg/mL (≈ 1.26 µM) and the MIC (Candida albicans [12]) is reported as 0.87 µg/mL (≈ 2.2 µM). The MIC90 (Candida albicans [13]) was 2 µg/mL (≈ 5.05 µM).
`Cn1cc(-c2cccc3ccccc23)c(C(c2ccc(Cl)cc2Cl)n2ccnc2)c1` (stereo not given) was tested, and the MIC (Candida albicans [14]) was 4.58 µg/mL (≈ 10.6 µM), the Ratio (Candida albicans [2]) was 0.94 and the MIC90 (Candida albicans [15]) was 16 µg/mL (≈ 37 µM). The MIC50 (Candida albicans [16]) was 4 µg/mL (≈ 9.25 µM).
In the case of `CCn1cc(-c2cccc3ccccc23)c(C(c2ccc(Cl)cc2Cl)n2ccnc2)c1` (stereo not given), the Ratio (Candida albicans [2]) is reported as 1.1, the MIC90 (Candida albicans [17]) is reported as 8 µg/mL (≈ 17.9 µM) and the MIC50 (Candida albicans [18]) is reported as 4 µg/mL (≈ 8.96 µM). It also gave an MIC (Candida albicans [19]) of 5.5 µg/mL (≈ 12.3 µM).
`CCCn1cc(-c2ccc(Cl)cc2)c(C(c2ccc(Cl)cc2Cl)n2ccnc2)c1` (stereo not given) was tested, and the Ratio (Candida albicans [2]) was 1.7, the MIC50 (Candida albicans [20]) was 1 µg/mL (≈ 2.25 µM) and the MIC90 (Candida albicans [21]) was 32 µg/mL (≈ 71.9 µM). The MIC (Candida albicans [22]) was 8.56 µg/mL (≈ 19.2 µM).
Work on `CCn1cc(-c2ccc(Cl)cc2)c(C(c2ccc(Cl)cc2Cl)n2ccnc2)c1` (stereo not given) yielded a Ratio (Candida albicans [2]) of 0.31, an MIC50 (Candida albicans [23]) of 2 µg/mL (≈ 4.64 µM) and an MIC90 (Candida albicans [24]) of 2 µg/mL (≈ 4.64 µM). The MIC (Candida albicans [25]) was 1.5 µg/mL (≈ 3.48 µM).
`Cn1cc(-c2ccc(Cl)cc2)c(C(c2ccc(Cl)cc2Cl)n2ccnc2)c1` (stereo not given) gave a Ratio (Candida albicans [2]) of 0.28, an MIC90 (Candida albicans [26]) of 2 µg/mL (≈ 4.8 µM) and an MIC (Candida albicans [27]) of 1.31 µg/mL (≈ 3.14 µM). For the same compound, the MIC50 (Candida albicans [28]) was 1 µg/mL (≈ 2.4 µM).

Source: ChEMBL document CHEMBL1141140, “Antifungal agents. 11. N-substituted derivatives of 1-[(aryl)(4-aryl-1H-pyrrol-3-yl)methyl]-1H-imidazole: synthesis, anti-Candida activity, and QSAR studies” (2005)
